The source of these data is ChEMBL document CHEMBL5236609, “Optimization of 1,2,4-Triazole-3-thiones toward Broad-Spectrum Metallo-β-lactamase Inhibitors Showing Potent Synergistic Activity on VIM- and NDM-1-Producing Clinical Isolates” (J Med Chem, 2022).

Each structure is given as a SMILES string. Active and inactive are the calls of the source. No cut-off for these calls is given here. A value given as a limit tells only on which side of the number the result lay.

As a reminder, the Ki is the dissociation constant of the complex between target and ligand, obtained from inhibition or displacement. As usually defined, the MIC is the lowest concentration that inhibits growth of the organism. One may read the inhibition as the percentage by which the read-out fell short of the control. By Kd is commonly meant the equilibrium constant for the complex coming apart.

Assay [1] in a line: Inhibition of bacterial VIM-4 (unknown origin) expressed in Escherichia coli EXPRESS BL21(DE3) assessed as inhibition constant by measuring rate of substrate hydrolysis by UV-visible spectrophotometry. Details: species or system Bacteria. Put shortly:
(§1)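 Reporter-substrate assay with purified MBL (1–70 nM final) in 50 mM HEPES pH 7.5 at 30 °C. […] Inhibitor 0.5–1000 μM final. Ki derived from the v0/vi vs [I] slope assuming competitive inhibition, or from a Dixon plot. Ki given when inhibition >70%, otherwise % inhibition at 100 μM. Triplicate.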

The test system of assay [2] is Pseudomonas aeruginosa. In words: Antimicrobial activity against blaVIM-2-producing multidrug-resistant Pseudomonas aeruginosa VA-182/00 clinical isolate assessed as meropenem MIC at 32 ug/ml by broth microdilution method (reference value: 128 ug/ml). To be noted: dose 32 µg/ml. The class given is functional. The gist of the method:
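Inoculum was 5×10^4 CFU/well. Each inhibitor was present at a fixed 32 μg/mL, and MICs were also taken without inhibitor.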
Background: In broth dilution the organism is exposed to a series of concentrations in liquid medium.

The test system of assay [3] is Bacteria. In words: Inhibition of bacterial IMP-1 (unknown origin) expressed in Escherichia coli EXPRESS BL21(DE3) assessed as inhibition constant by measuring rate of substrate hydrolysis at 100 uM by UV-visible spectrophotometry relative to control. Put shortly:
as §1

The test system of assay [4] is Bacteria. In words: Inhibition of bacterial NDM-1 (unknown origin) assessed as Zn(II) content in protein at 48 uM at 48 uM by overnight equilibrium dialysis. Put shortly:
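VIM-2 or NDM-1 (3 μM final) in 50 mM HEPES pH 7.5 mixed with compound at 0–48 μM. Incubated 1 h on ice, then dialysed overnight at 4 °C against 50 mM HEPES pH 7.5. Zn(II) content measured by atomic absorption at 213.86 nm against a zinc standard curve. Each point averages three samples.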

For assay [5], the system named is Bacteria. Description: Inhibition of bacterial VIM-2 (unknown origin) assessed as decrease in Zn(II) content in protein at 50 uM by native MS analysis. The gist of the method: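 Purified VIM-2 or NDM-1 was given 2 mM TCEP and 2 equiv ZnCl2, incubated 1 h, and dialysed overnight into 100 mM ammonium acetate pH 7.5. Enzyme at 10 μM was then incubated 5 min with 50 μM compound. Positive-mode nanoESI on an Orbitrap, scanning m/z 1000–4000. Species assigned from deconvoluted masses.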

A short description of assay [6]: Binding affinity to Zn(II) assessed as dissociation constant by isothermal calorimetric assay. (Isothermal titration calorimetry measures the heat released or taken up as one component is titrated into another.)
Assay [7] in a line: Binding affinity to Zn(II) assessed as change in enthalpy by isothermal calorimetric assay.
The nature of assay [8]: Chelation of Zn(II) in bacterial VIM-2 (unknown origin) by isothermal calorimetric assay. Put shortly: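 ITC at 25 °C. VIM-2 at 19 μM in 10 mM HEPES-NaOH, 0.15 M NaCl, pH 7.5 with DMSO matched to 1%, titrated with compound at 200 μM: one 0.5 μL injection, then 19 × 2 μL at 150 s intervals. Buffer dilution heats subtracted. Nonlinear fit gives n, Ka and ΔH°; values regarded as apparent.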

A short description of assay [9]: Chelation of Zn(II) in bacterial NDM-1 (unknown origin) by isothermal calorimetric assay.
Assay [10] deals with T1, Aminopeptidase N (Sus scrofa) (UniProt P15145).
T1 sequence (whole entry): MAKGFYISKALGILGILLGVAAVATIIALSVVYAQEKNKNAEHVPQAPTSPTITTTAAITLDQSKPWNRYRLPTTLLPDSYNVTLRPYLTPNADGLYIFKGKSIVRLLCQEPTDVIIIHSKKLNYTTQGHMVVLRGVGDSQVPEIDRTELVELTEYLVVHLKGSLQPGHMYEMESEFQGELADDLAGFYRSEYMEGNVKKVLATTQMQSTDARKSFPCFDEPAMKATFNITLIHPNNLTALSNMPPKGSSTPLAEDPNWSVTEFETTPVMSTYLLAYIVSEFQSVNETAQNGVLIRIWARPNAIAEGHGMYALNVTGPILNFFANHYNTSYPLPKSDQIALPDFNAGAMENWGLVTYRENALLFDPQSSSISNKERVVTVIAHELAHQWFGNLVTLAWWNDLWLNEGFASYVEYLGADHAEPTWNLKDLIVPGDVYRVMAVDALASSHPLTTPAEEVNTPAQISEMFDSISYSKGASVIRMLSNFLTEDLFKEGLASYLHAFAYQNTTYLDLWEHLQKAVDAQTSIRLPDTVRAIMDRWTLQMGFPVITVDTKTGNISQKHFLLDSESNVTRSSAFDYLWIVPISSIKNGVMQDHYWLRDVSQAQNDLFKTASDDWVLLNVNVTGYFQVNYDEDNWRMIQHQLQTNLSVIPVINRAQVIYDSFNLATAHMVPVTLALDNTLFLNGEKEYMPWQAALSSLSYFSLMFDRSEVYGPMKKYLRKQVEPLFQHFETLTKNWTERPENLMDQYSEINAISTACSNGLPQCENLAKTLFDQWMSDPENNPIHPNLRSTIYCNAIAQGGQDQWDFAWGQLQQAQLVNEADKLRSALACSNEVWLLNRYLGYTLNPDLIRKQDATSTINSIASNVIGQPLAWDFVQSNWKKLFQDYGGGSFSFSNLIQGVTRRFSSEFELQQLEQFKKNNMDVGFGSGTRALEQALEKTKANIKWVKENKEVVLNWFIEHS
In words: Inhibition of porcine APN using fluorogenic substrate H-Leu-AMC measured for 1 h rat 100 uM relative to control.

Assay [11] has as its system Klebsiella pneumoniae. Description: Antimicrobial activity against blaVIM-1-producing multidrug-resistant Klebsiella pneumoniae 7023 clinical isolate assessed as meropenem MIC using cation-adjusted Mueller-Hinton broth at 8 ug/ml by broth microdilution method (reference value: […] ug/ml). The class given is functional. To be noted: dose 8 µg/ml. Put shortly:
(§2)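 Checkerboard broth microdilution in cation-supplemented Mueller–Hinton broth, inoculum 5×10^4 CFU/well, per CLSI. […] The average fractional inhibitory concentration index was computed from the checkerboard.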

Assay [12] concerns Klebsiella pneumoniae. Description: Antimicrobial activity against blaVIM-4-producing multidrug-resistant Klebsiella pneumoniae VA-416/02 clinical isolate assessed as meropenem MIC using cation-adjusted Mueller-Hinton broth at 16 ug/ml by broth microdilution method (reference value: […] ug/ml). Type of assay: functional. To be noted: dose 16 µg/ml. The gist of the method:
as §2

The subject of assay [13] is Klebsiella pneumoniae. In words: Antimicrobial activity against blaVIM-4-producing multidrug-resistant Klebsiella pneumoniae VA-416/02 clinical isolate assessed as meropenem MIC using cation-adjusted Mueller-Hinton broth at 2 ug/ml by broth microdilution method (reference value: […] ug/ml). To be noted: dose 2 µg/ml. Type of assay: functional. The gist of the method: as §2

For assay [14], the system named is Klebsiella pneumoniae. Description: Antimicrobial activity against blaVIM-4-producing multidrug-resistant Klebsiella pneumoniae VA-416/02 clinical isolate assessed as meropenem MIC using cation-adjusted Mueller-Hinton broth at 1 ug/ml by broth microdilution method (reference value: […] ug/ml). Type of assay: functional. The settings on record: dose 1 µg/ml. Put shortly:
as §2

Assay [15] has as its system Klebsiella pneumoniae. In words: Antimicrobial activity against blaVIM-4-producing multidrug-resistant Klebsiella pneumoniae VA-416/02 clinical isolate assessed as meropenem MIC using cation-adjusted Mueller-Hinton broth at 0.5 ug/ml by broth microdilution method (reference value: […] ug/ml). Type of assay: functional. To be noted: dose 0.5 µg/ml. The gist of the method: as §2

The test system of assay [16] is Escherichia coli. In words: Antimicrobial activity against blaNDM-1-producing multidrug-resistant Escherichia coli SI-004 clinical isolate assessed as meropenem MIC using cation-adjusted Mueller-Hinton broth at 32 ug/ml by broth microdilution method (reference value: 64 ug/ml). The class given is functional. The settings on record: dose 32 µg/ml. The gist of the method: as §2

Consider `O=C(O)[C@H](CCn1c(-c2ccccc2)n[nH]c1=S)N(Cc1c[nH]cn1)Cc1c[nH]cn1`, for which the Ki in assay [1] is 230 nM. In [2], the MIC came to 8 µg/mL.

Turning to `O=C(O)[C@H](CCCn1c(-c2ccccc2)n[nH]c1=S)N(Cc1ccccn1)Cc1ccccn1`, the Ki in assay [1] was 760 nM. Further, the inhibition in [3] was under 30%; in [10] it was 30%. For the same compound, the Activity in assay [4] came out at 1.09 equiv. Moreover, in assay [5], the inhibition result was “Active”. In assay [6], the equilibrium dissociation constant (Kd) worked out at 10 nM. Moreover, the deltaH in [7] amounted to 6 kcal/mol. Besides, the outcome in assay [8] and in assay [9] was inactive. Further, in assay [2], the MIC turned out to be 16 µg/mL.

Turning to `Cc1[nH]cnc1CN(Cc1c[nH]cn1)[C@@H](CCCn1c(-c2ccccc2)n[nH]c1=S)C(=O)O`, the inhibition constant Ki in assay [1] is 420 nM. Also, the MIC in assay [2] amounted to 8 µg/mL. In assay [10], the inhibition came out at 58%.

As for `O=C(O)[C@H](CCCn1c(-c2ccccc2)n[nH]c1=S)N(Cc1c[nH]cn1)Cc1c[nH]cn1`, in assay [1], the inhibitory constant (Ki) is 200 nM. The inhibition in [3] is 40%. Further, the Activity in assay [4] is 1.09 equiv. The inhibition entry in assay [5] was “Active”. Further, the Kd in [6] is 10 nM. The deltaH in [7] turned out to be 5 kcal/mol. The outcome in assay [8] and in [9] was Active. Further, the minimum inhibitory concentration (MIC) was determined as 8 µg/mL in [2]; 1 µg/mL in [11]; 0.06 µg/mL in [12]; 4 µg/mL in assay [13]; 8 µg/mL in assay [14]; 16 µg/mL in [15]. Moreover, the minimal inhibitory concentration (MIC) in assay [16] was 0.03 µg/mL.

On to `O=C(O)[C@H](CCCn1c(-c2ccc3ccccc3c2)n[nH]c1=S)N(Cc1c[nH]cn1)Cc1c[nH]cn1`, for which, in assay [1], the Ki was found to be 340 nM. The MIC in assay [2] was determined as 8 µg/mL.
